Here are results for 76 compounds from ChEMBL document CHEMBL1250461, “Synthesis, binding and bioactivity of gamma-methylene gamma-lactam ecdysone receptor ligands: advantages of QSAR models for flexible receptors” (Bioorg Med Chem, 2010).

The term IC50 denotes the concentration needed to halve the response being measured.

Molecules are shown by their SMILES.

The assay is described as follows: Binding affinity to Bovicola ovis recombinant ecdysone receptor ligand binding domain after 3 hrs by fluorescence polarization assay. The gist of the method: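 B. ovis EcR_DEF/USP_DEF LBD heterodimer, co-expressed from baculovirus and purified by IMAC (2.51 mg/mL final). Competes with 36 nM fluorescein–inokosterone A conjugate in 50 mM sodium phosphate, 100 mM NaCl, pH 7.4 with 0.5 mg/mL BSA and 3% v/v DMSO. Compound range 3 nM–3 mM final. Incubated overnight at 4 °C, then 3 h at room temperature before polarisation (mP) read. Triplicate; IC50 from mean.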
(In general: Polarisation of emitted light reports the rotation of a fluorescent probe.)
Turning to `C=C1C(CCCC)=C(C#N)C(=O)N1c1c(C)cccc1[N+](=O)[O-]`, the IC50 was found to be 71 µM.

For the compound `C=C1C(C)=C(C#N)C(=O)N1c1cc(Cl)c(Cl)cc1Cl`, the IC50 amounted to 7 µM.

On to `C=C1C(C)=C(C#N)C(=O)N1c1c(C)cc(Cl)cc1Cl`, for which the IC50 came to 55 µM.

As to `C=C1C(C)=C(C#N)C(=O)N1c1c(C)cc(Cl)cc1C`, the IC50 is 48 µM.

For the compound `C=C1C(C)=C(C#N)C(=O)N1c1c(C)cc(C)cc1C`, the IC50 was 68 µM.

On to `C=C1C(CC)=C(C#N)C(=O)N1c1cccc(Cl)c1Cl`, for which the IC50 came out at 17.5 µM.

As to `C=C1C(CC)=C(C#N)C(=O)N1c1cccc(Cl)c1C`, the half-maximal inhibitory concentration (IC50) was determined as 15 µM.

With `C=C1C(CC)=C(C#N)C(=O)N1c1c(C)cccc1CC`, the IC50 amounted to 80 µM.

Take `C=C1C(CC)=C(C#N)C(=O)N1c1c(Cl)cc(Cl)cc1Cl`: the IC50 was found to be 160 µM.

For `C=C1C(CC(C)C)=C(C#N)C(=O)N1c1ccccc1C`, the 50% inhibitory concentration (IC50) stood at 11 µM.

Regarding `C=C1C(C)=C(C#N)C(=O)N1C1CCCC1`, the IC50 was 85 µM.

As to `C=C1C(C)=C(C#N)C(=O)N1C1CCCCC1`, the 50% inhibitory concentration (IC50) was 50 µM.

With `C=C1C(CCC)=C(C#N)C(=O)N1C1CCCCC1`, the half-inhibitory concentration (IC50) was 27.5 µM.

With `C=C1C(C)=C(C#N)C(=O)N1C1CCCC(C)C1C` (stereo unspecified), the IC50 came to 250 µM.

Regarding `C=C1C(C)=C(C#N)C(=O)N1C1CC2CCC1C2` (stereo unspecified), the IC50 is 48 µM.

With `C=C1C(C)=C(C#N)C(=O)N1C1CCCc2ccccc21` (stereo unspecified), the IC50 is 26 µM.

As to `C=C1C(C)=C(C#N)C(=O)N1Cc1ccccc1Cl`, the concentration for half-maximal inhibition (IC50) was 37.5 µM.

Consider `C=C1C(C)=C(C#N)C(=O)N1c1ccccc1Cl`, for which the IC50 is 55 µM.

With `C=C1C(C)=C(C#N)C(=O)N1c1ccccc1Br`, the half-inhibitory concentration (IC50) is 37.5 µM.

Regarding `C=C1C(C)=C(C#N)C(=O)N1c1ccccc1C`, the IC50 was 80 µM.

Regarding `C=C1C(C)=C(C#N)C(=O)N1c1ccccc1C(C)C`, the concentration for half-maximal inhibition (IC50) was 22.5 µM.

On to `C=C1C(C)=C(C#N)C(=O)N1c1ccccc1C(C)(C)C`, for which the IC50 was 17.5 µM.

`C=C1C(C)=C(C#N)C(=O)N1c1ccccc1OC`: the IC50 amounted to 11 µM.

As to `C=C1C(C)=C(C#N)C(=O)N1c1ccccc1OCC`, the IC50 is 350 µM.

For `C=C1C(C)=C(C#N)C(=O)N1c1cccc(Cl)c1`, the IC50 was 19 µM.

With `C=C1C(C)=C(C#N)C(=O)N1c1cccc(SC)c1`, the half-maximal inhibitory concentration (IC50) was 25 µM.

As for `C=C1C(C)=C(C#N)C(=O)N1c1cccc(C(F)(F)F)c1`, the IC50 worked out at 22 µM.

On to `C=C1C(C)=C(C#N)C(=O)N1c1ccc(N(C)C)cc1`, for which the half-maximal inhibitory concentration (IC50) is 150 µM.

Consider `C=C1C(C)=C(C#N)C(=O)N1c1ccc(NC(C)=O)cc1`, for which the IC50 was found to be 575 µM.

On to `C=C1C(C)=C(C#N)C(=O)N1c1cccc(Cl)c1Cl`, for which the IC50 came to 22.5 µM.

Consider `C=C1C(C)=C(C#N)C(=O)N1c1ccc(F)cc1F`, for which the IC50 was determined as 90 µM.

As to `C=C1C(C)=C(C#N)C(=O)N1c1ccc(OC)cc1OC`, the 50% inhibitory concentration (IC50) came to 150 µM.

For `C=C1C(C)=C(C#N)C(=O)N1c1cc(Cl)ccc1Cl`, the half-inhibitory concentration (IC50) was 12.5 µM.

As for `C=C1C(C)=C(C#N)C(=O)N1c1cc(Cl)ccc1O`, the IC50 came to 92.5 µM.

As to `C=C1C(C)=C(C#N)C(=O)N1c1cc(Cl)ccc1OC`, the IC50 came out at 650 µM.

Turning to `C=C1C(C)=C(C#N)C(=O)N1c1c(C)cccc1[N+](=O)[O-]`, the IC50 came to 160 µM.

On to `C=C1C(C)=C(C#N)C(=O)N1c1ccc(F)c([N+](=O)[O-])c1`, for which the IC50 is 20 µM.

Take `C=C1C(C)=C(C#N)C(=O)N1c1ccc2c(c1)OCO2`: the concentration for half-maximal inhibition (IC50) worked out at 67.5 µM.

Regarding `C=C1C(C)=C(C#N)C(=O)N1c1ccc(Cl)c(Cl)c1Cl`, the half-maximal inhibitory concentration (IC50) came to 15 µM.

As for `C=C1C(CCCC)=C(C#N)C(=O)N1c1c(C)cc(Cl)cc1C(C)C`, the IC50 amounted to 17.5 µM.

For `C=C1C(CCCC)=C(C#N)C(=O)N1c1c(C)cc(C)cc1C`, the half-inhibitory concentration (IC50) came to 11 µM.

For `C=C1C(CCCC)=C(C#N)C(=O)N1c1cc(OC)c(OC)c(OC)c1`, the IC50 came to 21 µM.

Regarding `C=C1C(CC(C)C)=C(C#N)C(=O)N1c1cc(Cl)ccc1Cl`, the IC50 worked out at 6.8 µM.

With `C=C1C(CC(C)C)=C(C#N)C(=O)N1c1c(Cl)c(Cl)cc(Cl)c1Cl`, the half-maximal inhibitory concentration (IC50) turned out to be 45 µM.

As to `CN(C(=O)C1CCCCC1)N1C(=O)C(C#N)=C2CCCC=C21`, the concentration for half-maximal inhibition (IC50) amounted to 88 µM.

Regarding `C=C1C(C)=C(C#N)C(=O)N1c1ccccc1-c1ccccc1`, the IC50 came to 25 µM.

For the compound `C=C1C(C)=C(C#N)C(=O)N1c1ccccc1OC(F)(F)F`, the 50% inhibitory concentration (IC50) is 45 µM.

On to `C=C1C(c2ccccc2)=C(C#N)C(=O)N1c1cc(Cl)ccc1Cl`, for which the concentration for half-maximal inhibition (IC50) is 8.5 µM.

With `C=C1C(c2ccccc2)=C(C#N)C(=O)N1c1cc(C)ccc1F`, the concentration for half-maximal inhibition (IC50) is 12.5 µM.

Turning to `C=C1C(C)=C(C#N)C(=O)N1c1ccccc1Oc1ccccc1`, the IC50 came to 25 µM.

Take `C=C1C(C)=C(C#N)C(=O)N1c1ccccc1Cc1ccccc1`: the IC50 turned out to be 22.5 µM.

With `C=C1C(C)=C(C#N)C(=O)N1c1cccc(Oc2ccccc2)c1`, the IC50 was 18 µM.

With `C=C1C(CCCCCCCC)=C(C#N)C(=O)N1c1c(C)cc(C)cc1C`, the 50% inhibitory concentration (IC50) is 22 µM.

On to `CCC/C=C1\C(C)=C(C#N)C(=O)N1c1c(C(C)(C)C)ccc(Cl)c1C`, for which the IC50 was 2300 µM.

For the compound `COc1cc(OC)cc(N2C(=O)C(C#N)=C(C)/C2=C/C(C)C)c1`, the IC50 stood at 65 µM.

Turning to `C=C1C(C)=C(C#N)C(=O)N1c1ccc(-c2ccccc2)cc1`, the IC50 is 35 µM.

On to `C=C1C(C)=C(C#N)C(=O)N1c1ccc(N(C)C(C)=O)cc1`, for which the IC50 is 400 µM.

With `C=C1C(C)=C(C#N)C(=O)N1c1ccc(Cl)c2ccccc12`, the IC50 came out at 15 µM.

Consider `C=C1C(CC)=C(C#N)C(=O)N1NC(=O)c1ccc(Cl)cc1`, for which the IC50 stood at 72.5 µM.

For the compound `C=C1C(C)=C(C#N)C(=O)N1c1cc(C(F)(F)F)ccc1C(F)(F)F`, the 50% inhibitory concentration (IC50) was 4.5 µM.

For the compound `C=C1C(C)=C(C#N)C(=O)N1c1cc([N+](=O)[O-])ccc1OC`, the IC50 turned out to be 55 µM.

As for `C=C1C(C)=C(C#N)C(=O)N1c1cc(Cl)ccc1OC(=O)CC`, the half-maximal inhibitory concentration (IC50) turned out to be 55 µM.

With `C=C1C(C)=C(C#N)C(=O)N1c1c(C)cccc1C(C)(C)C`, the concentration for half-maximal inhibition (IC50) was found to be 160 µM.

With `C=C1C(C)=C(C#N)C(=O)N1c1c(CC)cccc1C(C)(C)C`, the half-inhibitory concentration (IC50) is 150 µM.

Consider `C=C1C(C)=C(C#N)C(=O)N1c1c(C)cc(Cl)cc1C(C)C`, for which the half-maximal inhibitory concentration (IC50) came out at 20 µM.

As for `C=C1C(C)=C(C#N)C(=O)N1c1c(C)cc(C)cc1C(F)(C(F)(F)F)C(F)(F)F`, the IC50 came out at 160 µM.

`C=C1C(CC)=C(C#N)C(=O)N1c1ccccc1C(C)(C)C`: the IC50 came out at 40 µM.

`C=C1C(CC)=C(C#N)C(=O)N1c1ccccc1OC(F)(F)F`: the IC50 was 26 µM.

For the compound `C=C1C(CC)=C(C#N)C(=O)N1c1c(C)cccc1C(C)C`, the concentration for half-maximal inhibition (IC50) amounted to 45 µM.

Consider `C=C1C(CCC)=C(C#N)C(=O)N1c1c(C)cccc1CC`, for which the IC50 turned out to be 48 µM.

Turning to `C=C1C(CCC)=C(C#N)C(=O)N1c1c(C)cccc1C(C)C`, the IC50 stood at 10.5 µM.

For `C=C1C(C(C)C)=C(C#N)C(=O)N1c1c(C)cc(Cl)cc1C`, the IC50 turned out to be 11 µM.

As for `C=C1C(C(C)C)=C(C#N)C(=O)N1c1c(C)cc(C)cc1C`, the IC50 is 55 µM.

For the compound `C=C1C(CCCC)=C(C#N)C(=O)N1c1ccccc1OC(F)(F)F`, the IC50 stood at 15 µM.

For the compound `C=C1C(CCCC)=C(C#N)C(=O)N1c1c(C)cccc1C`, the half-inhibitory concentration (IC50) amounted to 35 µM.

In the case of `C=C1C(CCCC)=C(C#N)C(=O)N1c1c(C)cccc1C(C)C`, the IC50 stood at 20.3 µM.
